According to ChEMBL document CHEMBL4339251, “Prenylated Bibenzyls from the Chinese Liverwort Radula constricta and Their Mitochondria-Derived Paraptotic Cytotoxic Activities” (J Nat Prod, 2019):
The source made the active and inactive calls. No cut-off for these calls is given here.

Key:
HepG2 = experiment: Cytotoxicity in human HepG2 cells assessed as reduction in cell viability incubated for 48 hrs by MTT assay; format: functional, cell-based; conditions: HepG2, 48 h
How it was run: (§1)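 MTT viability. Cells were seeded in 96-well plates overnight and exposed to a range of concentrations. MTT (5 mg/mL) was added for 4 h, formazan was dissolved in DMSO and absorbance read at 570 nm. Three independent experiments.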

NCI-H1299 [1] = experiment: Induction of cytoplasmic vacuolization in human NCI-H1299 cells at 10 uM treated for 3 hrs after pre-treatment with pan-caspase inhibitor Z-VAD-FMK for 1 hr by optical microscopy; format: functional, cell-based
How it was run: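 Caspase-inhibitor morphology. Cells were treated with DMSO, 20 μM Z-VAD-FMK, 10 μM compound, or the combinations for 3 h, then imaged by optical microscopy.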

A549 [2] = experiment: Induction of cytoplasmic vacuolization in human A549 cells at 10 uM measured within 3 hrs by optical microscopy; format: functional, cell-based
How it was run: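 Morphology. A549 or NCI-H1299 cells were treated at 10 μM and vacuole formation was followed by optical microscopy at the indicated times.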

A549 [3] = experiment: Induction of apoptosis in human A549 cells assessed as necrotic cells at 10 uM by annexinV-FITC and propidium iodide staining based flow cytometric analysis (reference value: 1.44%); format: functional
NCI-H1299 [4] = experiment: Induction of mitochondria-derived paraptosis in human NCI-H1299 cells assessed as induction of HMGB1 translocation from nucleus to cytoplasm at 10 uM incubated for 24 hrs by immunofluorescence staining; format: functional, cell-based
How it was run: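 HMGB1 immunofluorescence. Cells were treated at 10 μM for 24 h, fixed in 4% paraformaldehyde for 30 min, permeabilised with 0.3% Triton X-100 for 15 min and blocked with 5% BSA for 30 min. Anti-HMGB1 was applied at 4 °C overnight and the secondary antibody at 37 °C for 1 h. Nuclei were counterstained with DAPI and cells imaged by confocal microscopy.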

SMMC-7721 = experiment: Cytotoxicity in human SMMC7721 cells assessed as reduction in cell viability incubated for 48 hrs by MTT assay; format: functional, cell-based; conditions: SMMC-7721, 48 h
How it was run: as §1, with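 “viability. U251 and NCI-H1299 were grown in DMEM, the other lines in RPMI 1640, each with 10% FBS, penicillin and streptomycin, at 37 °C in 5% CO2.” for “viability.”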

A549 [5] = experiment: Induction of apoptosis in human A549 cells assessed as late apoptotic cells at 10 uM by annexinV-FITC and propidium iodide staining based flow cytometric analysis (reference value: 3.14%); format: functional
NCI-H1299 [6] = experiment: Induction of apoptosis in human NCI-H1299 cells assessed as early apoptotic cells at 20 uM by annexinV-FITC and propidium iodide staining based flow cytometric analysis (reference value: 1.26%); format: functional
A549 [7] = experiment: Cytotoxicity in human A549 cells assessed as reduction in cell viability at 5 uM incubated for 24 hrs in presence of pan-caspase inhibitor Z-VAD-FMK by MTT assay; format: functional, cell-based
NCI-H1299 [8] = experiment: Induction of apoptosis in human NCI-H1299 cells assessed as late apoptotic cells at 10 uM by annexinV-FITC and propidium iodide staining based flow cytometric analysis (reference value: 3.29%); format: functional
NCI-H1299 [9] = experiment: Induction of apoptosis in human NCI-H1299 cells assessed as induction of PARP cleavage at 2.5 to 10 uM incubated for 24 hrs by Western blot analysis; format: functional, cell-based
How it was run: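 Western blot. Cells were cultured overnight in six-well plates, then exposed to various concentrations for 24 h before immunoblotting.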

NCI-H1299 [10] = experiment: Induction of apoptosis in human NCI-H1299 cells assessed as early apoptotic cells at 10 uM by annexinV-FITC and propidium iodide staining based flow cytometric analysis (reference value: 1.26%); format: functional
A549 [11] = experiment: Induction of ROS generation in human A549 cells after 1 hr by DCFH-DA staining based flow cytometry relative to untreated control; format: functional
How it was run: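 ROS by flow cytometry. Cells were exposed for the indicated times, then stained with DCFH-DA (10 μM). DCF mean fluorescence intensity was compared with untreated control. Mean ± SD, n = 3.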

NCI-H1299 [12] = experiment: Induction of mitochondria-derived paraptosis in human NCI-H1299 cells assessed as formation of fusion among swollen mitochondria after 6 to 24 hrs by Mito-Tracker staining based fluorescence microscopy; format: functional, cell-based
How it was run: (§2)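 Live-cell imaging. Treated cells on coverslips were stained with Mito-Tracker Red (100 nM) at 37 °C for 30 min, washed three times with PBS and stained with Hoechst 33342 (10 μg/mL) for 15 min. Images were taken by confocal or fluorescence microscopy at the indicated times.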

NCI-H1299 [13] = experiment: Induction of mitochondria-derived paraptosis in human NCI-H1299 cells assessed as formation of fluorescent vacuoles after 3 hrs by Mito-Tracker staining based fluorescence microscopy; format: functional, cell-based; how it was run: as §2

COC(=O)c1c(CCc2ccccc2)cc(O)c(CC=C(C)C)c1O
IC50 (HepG2): 6.3 µM | Activity (NCI-H1299 [1]): Active | Activity (A549 [2]): Active | Activity (A549 [3]): 2.02% | Activity (NCI-H1299 [4]): Active | IC50 (SMMC-7721): 8.6 µM | Activity (A549 [5]): 3.39% | Activity (NCI-H1299 [6]): 1.11% | Activity (A549 [7]): Active | Activity (NCI-H1299 [8]): 3.36% | Activity (NCI-H1299 [9]): inactive | Activity (NCI-H1299 [10]): 0.57% | fold change (FC) (A549 [11]): 20 | Activity (NCI-H1299 [12]): Active | Activity (NCI-H1299 [13]): Active
